Consider 94 compounds from PubChem BioAssay AID504383 (The Scripps Research Institute Molecular Screening Center, 2011).

Among all 2,500 compounds or so, about 1,200 (48%) were called active. The set was probably picked from earlier hits. This is one part of the list. Values without a mark were called inactive.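 Rule for the calls: active = mean activation above the low control average plus 3 SD, as set in the primary screen (cut at about 12% in these data); inactive = the rest.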

The experiment concerns the target Troponin I, cardiac muscle (Homo sapiens) + Troponin T, cardiac muscle (Homo sapiens) + Troponin C, slow skeletal and cardiac muscles (Homo sapiens) (UniProt P19429+P45379+P63316). Briefly: calcium sensitizers of cardiac thin filaments – biochemical, IANBD-TnC fluorescence, triplicate, confirmation (AID 504383).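 Note: 0% = DMSO at 0.472 mM calcium and 100% = DMSO at 2.9 mM calcium.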 The settings on record: IANBD-labeled cardiac RTF, Ca2+ sensitivity fluorescence; at 7.2 µM; hits give high values; scaled from EC20 to saturating calcium; tested at EC20 calcium, 0.472 mM. In a few lines:
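System: Labelled thin filament complex | Technique: Filament fluorescence intensity | Benchmarks: Low control EC20 calcium, high control EC100 calcium | Timing: 15 min at 25 °C | Compound dosing: One dose, 7.2 µM nominal | Probe or stimulus: Ca2+ 0.472 mM, EC20 level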
For `CNC(=S)N1N=C(c2ccc(Br)cc2)CC1c1ccc(N(C)C)cc1` (centres undefined), the activation was 31% (active). With `Cc1nc2ccc(Cl)cc2nc(C)/c1=N\O`, the activation was 6.95%. Consider `Cc1cc[n+](-c2[nH]c(=O)sc2/C=N/NC([S-])=Nc2ccccc2)cc1C`, for which the activation is 6.12%. To `CCCOc1ccc(C2C(C(=O)c3ccc(C)o3)=C(O)C(=O)N2CCCn2ccnc2)cc1` (centres undefined) belongs 64.1% (active); to `C=CCN1C(=O)[C@@H]2Cc3c([nH]c4ccccc34)C(c3ccc(O)cc3)N2C1=S` (some centres undefined), 4.94%; to `Cc1ccc2nc(/C(C#N)=C\c3ccc(N4CCOCC4)o3)[nH]c2c1`, 44.2% (active). The same measure for `CCOc1nc(OCC)c2[nH]c(C(=O)O)c(Br)c2n1`: 4.87%. As to `N=C1/C(=C\c2coc3ccccc3c2=O)C(=O)N=C2SC=CN12`, the activation is 12.3% (active). For `Oc1[nH]c2ccccc2c1N=Nc1ccc(F)cc1`, the activation was 109% (active). The same measure for `Clc1ccc(-n2cc(-c3ccc(Br)cc3)[n+]3c2CCCCC3)cc1`: 0.54%; for `CCNC(=O)/C(C#N)=C/c1c(N2CCN(Cc3ccc4c(c3)OCO4)CC2)nc2c(C)cccn2c1=O`: 9.67%. The same measure for `O=C(NCC(=O)N(Cc1cccs1)C(C(=O)NC1CCCCC1)c1ccncc1)c1ccco1` (centres undefined): 3.25%. To `Nc1ccc2c(c1)C/C(=C/c1ccco1)C2=O` belongs 22% (active); to `COc1ccc(C)cc1NC(=O)CC1COc2ccccc2O1` (centres undefined), 8.38%; to `CCOc1ccc(-c2nnc(NC(=O)CCCOc3cccc(C)c3)o2)cc1`, 7.1%. As for `CC(C)c1ccc(OCC(=O)NC(Cc2c[nH]c3ccccc23)C(=O)O)cc1` (centres undefined), the activation was 4.54%. Regarding `Cc1cccc(C)c1-n1c(C)nn(-c2ncc(C(F)(F)F)cc2Cl)c1=O`, the activation is 2.27%. The same measure for `COCCN1C(=O)N[C@@H](c2cccc(C(F)(F)F)c2)C(C(=O)OC)=C1C`: 42.1% (active). On to `CSc1nnnn1-c1c(C)cc(C)cc1C`, for which the activation was 3.29%. `CC(=O)NC(CCS(C)(=O)=O)C(=O)Nc1cc(C)on1` (centres undefined): the activation is 15.8% (active).

As for `N#CC1=C(N)SC(N)=C(C#N)C1CCc1ccccc1`, the activation was 0.43%. Consider `COc1ccc(C(=O)Cn2cnc3ccccc3c2=O)cc1OC`, for which the activation is 6.44%. Turning to `CC(C)(ONC(=O)Nc1ccccc1Cl)C(=O)O`, the activation was 833% (active). Regarding `CCOC(=O)c1cc2c(=O)n3ccccc3nc2n(CCOC)c1=NC(=O)c1c(-c2c(F)cccc2Cl)noc1C`, the activation was 8.32%. The same measure for `CC(=O)C1=C(C)N(CC2CC2)C(=O)N[C@H]1c1ccc(Br)cc1`: 102% (active); for `COc1ccc(CC(=O)N(C)Cc2cccc(F)c2)cc1S(=O)(=O)N1CCOCC1`: 12.3% (active). Regarding `C/C=C/c1ccc(OCCCNCC(C)O)c(OC)c1` (centres undefined), the activation was 663% (active). To `CC(CC(=O)N1CCc2ccccc21)n1cccn1` (centres undefined) belongs 5.25%.

On to `Cc1cc(C=C2C(=O)c3ccccc3C2=O)c(C)n1-c1ccc(Cl)cc1`, for which the activation is 13.3% (active). On to `Cc1cn2c(N)c(C=C3C=C(Cl)C(=O)C(Cl)=C3)c(=O)nc2s1`, for which the activation was 17.6% (active). Turning to `O=S(=O)(c1ccccc1Cl)N1CCC(Cc2ccccc2)CC1`, the activation was 10.4%. As for `O=C1c2ccsc2SCCN1Cc1ccc(F)cc1`, the activation was 27.7% (active). The same measure for `Clc1ccc(-c2cn3nc4c(nc3n2)CCCC4)cc1`: 9.46%. The same measure for `CCOc1ccccc1-c1c2cc(O)c(=O)cc-2oc2cc(O)c(O)cc12`: 8.3%; for `C[C@H](CO)N1C[C@H](C)[C@@H](CN(C)S(=O)(=O)c2cccs2)Oc2c(NC(=O)Nc3ccc4c(c3)OCO4)cccc2C1=O`: 9.29%. `COc1ccc(/C=C2\SC(=S)N(CCCC(=O)Nc3ccccc3C(=O)O)C2=O)cc1OC`: the activation was 28.5% (active).

On to `CC(C(=O)N1CCc2ccccc2C1)N1C(=O)c2ccccc2C1=O` (centres undefined), for which the activation was 2.65%. Regarding `Cc1cc(-c2ccccc2C(=O)NC2CCCCC2)on1`, the activation is 6.39%. As to `CCC1(CC)C(=O)Nc2ccccc21`, the activation was 5.14%. As for `COc1ccc(C(=O)c2ccsc2N)cc1`, the activation was 22% (active). The same measure for `CCOC(=O)C1=C(COC(=O)c2ccc3ccccc3c2O)NC(=O)NC1C` (centres undefined): 6.83%. `O=c1[nH]ncc2c3ccccc3n(Cc3cccc(Cl)c3)c12`: the activation is -2.41%. To `CC(=O)Nc1ccc(NC(=O)C(C)OC(=O)/C(C#N)=C/c2ccc(N(C)C)cc2)cc1` (centres undefined) belongs 17% (active); to `COc1cc(OC)c(C(=O)NC2CCCCCC2)cc1OC`, -0.45%.

`Brc1ccc(-c2cn3nc4c(nc3n2)CCCC4)cc1`: the activation is 22.8% (active). To `Cc1cc(C(=O)O)ccc1-c1ccc(/C=C2\SC(=O)N(CC(=O)Nc3ccc4c(c3)OCO4)C2=O)o1` belongs 11.4%. The same measure for `CC(=O)c1ccc(S(=O)(=O)Nc2ccc(C(=O)N3CCC3)cc2)cc1`: 1.58%. For `Cc1cnc(C(=O)Nc2nnc(SCc3c(Cl)cccc3Cl)s2)cn1`, the activation was 15% (active). The same measure for `Cn1c(-c2ccc(C=O)s2)nc2c3ccccc3c3ccccc3c21`: 25.8% (active); for `CCOc1ccc(-n2c(SCC(=O)Nc3ccc(OC)cc3OC)nc3c(c2=O)SCC3)cc1`: 13.3% (active); for `COC(=O)N1c2ccccc2CCc2ccccc21`: 8.65%. To `O=C(NCc1ccco1)c1cccc2c1C(=O)c1ccc(N3CCCC3)cc1S2(=O)=O` belongs 7.33%; to `COc1ccccc1NC(=O)COC(=O)c1cnc(C)cn1`, 101% (active); to `CCN(CC)c1ccc(/C=C/c2cccc[n+]2C)c(OC)c1`, 63.4% (active). To `O=C(NCc1cccc(F)c1)c1cccc2c1C(=O)c1ccc(N3CCC(Cc4ccccc4)CC3)cc1S2(=O)=O` belongs 14.5% (active); to `Cc1ccccc1S(=O)(=O)Cc1ccc(C(=O)NCCN(C)Cc2ccccc2)o1`, 28.6% (active); to `CN1CCN(C2=CC3=CC(=C(C#N)C#N)CCC3CC2)CC1` (centres undefined), 6.77%. In the case of `Cc1nn(C)c(C(=O)N2CCc3ccccc32)c1Br`, the activation was 66.9% (active).

Consider `O=C(N/N=C/c1c(O)ccc2ccccc12)c1cccc(C(F)(F)F)c1`, for which the activation was 164% (active). To `Cc1cc(C)c(C#N)c(SCc2nnc(-c3ccccc3)o2)n1` belongs 50.8% (active); to `COc1ccc(OC)c(NC(=O)CNC(=O)Cn2c(C)cc3ccccc3c2=O)c1`, 3680% (active). The same measure for `Nc1ccc2c3c(cccc13)-c1ccccc1-2`: 10%; for `CCCNC(=S)N1CCC(NC(=O)C23CC4CC(CC(C4)C2)C3)CC1`: 8.77%; for `Cc1ccc(S(=O)(=O)N2CCN(c3ncccn3)CC2)cc1C`: 4.74%. In the case of `C=CCn1c(=O)/c(=C/c2cc(OC)c(OC)c(OC)c2)s/c1=C(/C#N)c1nc2ccccc2n1C`, the activation is 8.61%. To `CSCC(C)N1CCC(n2nccc2NC(=O)CCCc2ccccc2)CC1` (centres undefined) belongs 162% (active). As for `COc1cc2c3nnc(-c4ccc(F)cc4)c-3cn(Cc3cccc(F)c3)c2cc1OC`, the activation is 446% (active). As for `O=C1NC(c2ccccc2)=C(c2nc3ccccc3s2)C(c2ccc(O)cc2)N1` (centres undefined), the activation is 2.85%. Turning to `CN(C)c1ccc(/C=C/C(=O)c2ccc(O)cc2)cc1`, the activation is 1.84%. The same measure for `CCN(CC)c1ccc(C=C2SC(=S)NC2=O)cc1`: 57.9% (active); for `COc1ccccc1N=C1NC(=O)/C(=C/c2ccc(N(C)C)cc2)S1`: 10.9%. Take `CCN(CC)c1ccc(/C=N/OCC(=O)Nc2cccc(C)c2)cc1`: the activation is 19.6% (active). To `Cc1ccc(C)c(N2CCN(C(=O)CN3C(=S)NC(C)(C)CC3C)CC2)c1` (centres undefined) belongs 42.4% (active). Regarding `CCC[C@@H](CN1CCC[C@H]1CN1C(N)=NC[C@@H]1Cc1ccccc1)N1C[C@@H](Cc2ccccc2)N(CCCC2CCCC2)C1=N`, the activation was 38.3% (active).

Turning to `CCN1CCN(Cc2c(O)ccc3c2O/C(=C\C=C\c2ccccc2)C3=O)CC1`, the activation was 65.3% (active). To `CCOC(=O)C1=C(C)NC(C)=C(C(=O)OCC)C1c1ccco1` belongs 8.22%.

On to `COc1cc(/C=C2/C(=O)NN(c3cccc(F)c3)C2=O)ccc1OC(=O)c1ccco1`, for which the activation is 3.13%. The same measure for `CCCCOC(=O)Cn1c2ccc(OC)cc2c2nc3ccccc3nc21`: 12.9% (active); for `NC(=O)c1c(NC(=O)C2COc3ccccc3O2)sc2c1CCN(Cc1ccccc1)C2` (centres undefined): 5.35%. To `Cc1ccc(NC(=S)Nc2ccc3nc(-c4ccccn4)c(-c4ccccn4)nc3c2)cc1C` belongs 15.9% (active). To `COC(=O)CCCNC(=O)CCc1nnc(-c2ccc(-c3ccccc3)cc2)o1` belongs 10.8%. With `CCSc1cc(N2CCCC2)nc(-c2ccc(Cl)cc2)n1`, the activation was 6.74%. The same measure for `COc1ccc(CNS(=O)(=O)c2cc(-c3cc(C)no3)ccc2OC)cc1OC`: 24.2% (active). To `O=C(N/N=C/c1sc(N2CCOCC2)nc1-c1ccccc1)c1cccc(S(=O)(=O)N2CCCC2)c1` belongs 3.15%.

Turning to `Cc1cc2nc(/C(C#N)=C\c3ccc(-c4ccccc4C(=O)O)o3)[nH]c2cc1C`, the activation was 14.2% (active). As for `COc1cc([C@@H]2[C@H]3CN(C)CC=C3C(C#N)=C(N)C2(C#N)C#N)cc2c1OCO2`, the activation is 4.84%.

For the compound `COc1ccc(N/C=C\C(=O)c2ccc(Br)cc2)cc1OC`, the activation was 59.4% (active). With `COc1cccc2c1OC1(C)CC2NC(=O)N1Cc1ccccc1` (centres undefined), the activation is 10.4%.

For `CS(=O)(=O)Nc1ccc(C2=NN(C(=O)CCCC(=O)O)C(c3cccs3)C2)cc1` (centres undefined), the activation was 61.2% (active). Take `Cc1cc(C)c(C#N)c(Sc2nnnn2-c2ccccc2)n1`: the activation was 27.6% (active). The same measure for `O=C1CCC/C(=N/NC(=O)c2sc3ccccc3c2Cl)C1`: 7.01%; for `COc1cccc(/C(O)=C/c2nc3ccc(C(=O)NCCc4cccc(C)c4)cc3[nH]c2=O)c1`: 9.81%; for `O=C(c1ccc(F)cc1)N1CCN=C1c1ccccc1`: 9.85%. To `CN1C(=O)/C(=C/C=C2\SCCN2C)OC1=S` belongs 31.5% (active).
